The values below come from ChEMBL document CHEMBL1148376, “Synthesis, monoamine transporter binding properties, and behavioral pharmacology of a series of 3beta-(substituted phenyl)-2beta-(3'-substituted isoxazol-5-yl)tropanes” (J Med Chem, 2004).

Assay [1] concerns Rattus norvegicus. The assay is described as follows: Drug discrimination effect of compound in rats, expressed as percent of rats choosing the cocaine lever at dose 1 mg/kg (ip). In kind it is functional.
For assay [2], the system named is Mus musculus. The assay is described as follows: Percent change from vehicle in locomotor activity in mice at 56 mg/kg (ip) in 1 h. In kind it is functional.
Assay [3] concerns Mus musculus. The assay is described as follows: Percent change from vehicle in locomotor activity in mice at 56 mg/kg (ip) in 2 h. In kind it is functional.
Assay [4] has as its system Mus musculus. The assay is described as follows: Percent change from vehicle in locomotor activity in mice at 17 mg/kg (ip) in 1 h. The assay is classed as functional.
For assay [5], the system named is Mus musculus. Description: Percent change from vehicle in locomotor activity in mice at 17 mg/kg (ip) in 2 h. The assay is classed as functional.
In assay [6] the test system is Mus musculus. Description: Percent change from vehicle in locomotor activity in mice at 56 mg/kg (ip) in 3 h. In kind it is functional.
Assay [7] is filed under the species Mus musculus. The assay is described as follows: Effective dose for locomotor activity in mice in the peak hour. The assay is classed as functional.
Assay [8] relates to Mus musculus. The assay is described as follows: Percent change from vehicle in locomotor activity in mice at 17 mg/kg (ip) in 4 h. In kind it is functional.
For assay [9], the system named is Mus musculus. The assay is described as follows: Percent change from vehicle in locomotor activity in mice at 5.6 mg/kg (ip) in 1 h. In kind it is functional.
Assay [10] has as its system Rattus norvegicus. Description: Drug discrimination effect of compound in rats, expressed as percent of rats choosing the cocaine lever at dose 1.7 mg/kg (ip). The assay is classed as functional.
In assay [11] the test system is Rattus norvegicus. The assay is described as follows: Effective dose for drug discrimination effect in rat (ip). In kind it is functional. A digest of the protocol:
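Cocaine-trained rat drug discrimination, FR10, 10-min sessions. Compound in 0.5% methyl cellulose given ip 15 min before session, usually to 7-8 rats per dose. Doses were raised from ≤20% to ≥80% cocaine-lever choice, capped at 30 mg/kg, >50% loss of pressing, or side effects.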

Assay [12] deals with Mus musculus. The assay is described as follows: Percent change from vehicle in locomotor activity in mice at 5.6 mg/kg (ip) in 3 h. In kind it is functional.
The test system of assay [13] is Mus musculus. Description: Percent change from vehicle in locomotor activity in mice at 56 mg/kg (ip) in 4 h. In kind it is functional.
Assay [14] deals with Rattus norvegicus. The assay is described as follows: Drug discrimination effect of compound in rats, expressed as percent of rats choosing the cocaine lever at dose 3 mg/kg (ip). In kind it is functional.
The test system of assay [15] is Rattus norvegicus. The assay is described as follows: Drug discrimination effect of compound in rats, expressed as percent of rats choosing the cocaine lever at dose 10 mg/kg (ip). In kind it is functional.
In assay [16] the test system is Mus musculus. The assay is described as follows: Percent change from vehicle in locomotor activity in mice at 5.6 mg/kg (ip) in 2 h. In kind it is functional.
The test system of assay [17] is Mus musculus. Description: Percent change from vehicle in locomotor activity in mice at 5.6 mg/kg (ip) in 4 h. The assay is classed as functional.
For assay [18], the system named is Mus musculus. Description: Percent change from vehicle in locomotor activity in mice at 17 mg/kg (ip) in 3 h. The assay is classed as functional.
For assay [19], the system named is Rattus norvegicus. The assay is described as follows: Drug discrimination effect of compound in rats, expressed as percent of rats choosing the cocaine lever at dose 5.6 mg/kg (ip). In kind it is functional.
Assay [20] deals with Mus musculus. Description: Percent change from vehicle in locomotor activity in mice at 0.3 mg/kg (ip) in 4 h. In kind it is functional.
The subject of assay [21] is Mus musculus. The assay is described as follows: Percent change from vehicle in locomotor activity in mice at 30 mg/kg (ip) in 3 h. In kind it is functional.
The test system of assay [22] is Mus musculus. The assay is described as follows: Percent change from vehicle in locomotor activity in mice at 30 mg/kg (ip) in 4 h. The assay is classed as functional.
Assay [23] has as its system Mus musculus. The assay is described as follows: Percent change from vehicle in locomotor activity in mice at 0.3 mg/kg (ip) in 2 h. The assay is classed as functional.
For assay [24], the system named is Mus musculus. Description: Percent change in locomotor activity in mice at 3 mg/kg i.p. in 1 h. The settings on record: route intraperitoneal. The assay is classed as functional. A digest of the protocol:
(§1)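 Mice habituated 1/2 h to photocell activity chambers, then injected ip with compound homogenized in 0.5% methyl cellulose (10 mL/kg); vehicle controls; N = 5 or 6 per dose. Photobeam interruptions recorded in 10-min bins for 4 h, grouped into 1-h bins; one-way ANOVA with Newman-Keuls post hoc test (p < 0.05).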

Assay [25] has as its system Rattus norvegicus. Description: Drug discrimination effect of compound in rats, expressed as percent of rats choosing the cocaine lever at dose 30 mg/kg (ip). In kind it is functional.
In assay [26] the test system is Mus musculus. The assay is described as follows: Percent change from vehicle in locomotor activity in mice at 30 mg/kg (ip) in 1 h. In kind it is functional.
Assay [27] has as its system Mus musculus. The assay is described as follows: Percent change in locomotor activity in mice at 3 mg/kg i.p. in 4 h. In kind it is functional. The conditions noted are these: route intraperitoneal. Summed up:
as §1

For assay [28], the system named is Mus musculus. Description: Percent change in locomotor activity in mice at 1 mg/kg i.p. in 1 h. The settings on record: route intraperitoneal. In kind it is functional.
In assay [29] the test system is Mus musculus. The assay is described as follows: Percent change from vehicle in locomotor activity in mice at 10 mg/kg (ip) in 4 h. In kind it is functional.
Assay [30] deals with Mus musculus. The assay is described as follows: Percent change from vehicle in locomotor activity in mice at 0.3 mg/kg (ip) in 3 h. The assay is classed as functional.
Assay [31] deals with Mus musculus. Description: Percent change from vehicle in locomotor activity in mice at 10 mg/kg (ip) in 3 h. The assay is classed as functional.
Assay [32] deals with Mus musculus. The assay is described as follows: Percent change in locomotor activity in mice at 1 mg/kg i.p. in 4 h. The assay is classed as functional. The conditions noted are these: route intraperitoneal. Summed up:
as §1

Assay [33] addresses Sodium-dependent dopamine transporter (Rattus norvegicus, UniProt P23977). Description: Inhibitory concentration required to inhibit dopamine transporter DAT was determined by using [3H]WIN-35428 radioligand. A digest of the protocol: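 Competition binding at the DAT with 0.5 nM [3H]WIN35,428 (final concentration). Other procedures follow earlier published methods.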
Assay [34] has as its system Mus musculus. Description: Percent change from vehicle in locomotor activity in mice at 10 mg/kg (ip) in 1 h. In kind it is functional.
The test system of assay [35] is Mus musculus. Description: Percent change in locomotor activity in mice at 1 mg/kg i.p. in 2 h. The assay is classed as functional. The conditions noted are these: route intraperitoneal. Summed up: as §1
Assay [36] has as its system Rattus norvegicus. Description: Drug discrimination effect of compound in rats, expressed as percent of rats choosing the cocaine lever at dose 17 mg/kg (ip). The assay is classed as functional.
For assay [37], the system named is Mus musculus. The assay is described as follows: Percent change from vehicle in locomotor activity in mice at 30 mg/kg (ip) in 2 h. The assay is classed as functional.
Assay [38] deals with Mus musculus. The assay is described as follows: Percent change in locomotor activity in mice at 3 mg/kg i.p. in 2 h. The assay is classed as functional. The conditions noted are these: route intraperitoneal. Summed up: as §1
The species entered for assay [39] is Mus musculus. Description: Effective dose was evaluated for locomotor activity in mice in the peak hour; No stimulation. The assay is classed as functional, organism-based.
Assay [40] relates to Mus musculus. The assay is described as follows: Percent change locomotor activity in mice at 1 mg/kg i.p. in 3 h. The assay is classed as functional. The settings on record: route intraperitoneal. A digest of the protocol: as §1
Assay [41] concerns the target Norepinephrine transporter (Rattus norvegicus, UniProt Q9WTR4). The assay is described as follows: Binding affinity towards norepinephrine transporter was determined by using [3H]nisoxetine radioligand. A digest of the protocol: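 Competition binding at the NET with 0.5 nM [3H]nisoxetine (final concentration). Other procedures follow earlier published methods.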

Assay [42] relates to Mus musculus. The assay is described as follows: Percent change from vehicle in locomotor activity in mice at 10 mg/kg (ip) in 2 h. The assay is classed as functional.
The subject of assay [43] is Mus musculus. Description: Percent change from vehicle in locomotor activity in mice at 0.3 mg/kg (ip) in 1 h. In kind it is functional.
Assay [44] concerns the target Sodium-dependent serotonin transporter (Rattus norvegicus, UniProt P31652). Description: Inhibitory concentration required to inhibit serotonin transporter 5-HTT was determined by using [3H]paroxetine radioligand. Summed up: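 Competition binding at the 5-HTT with 0.2 nM [3H]paroxetine (final concentration). Other procedures follow earlier published methods.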

In assay [45] the test system is Mus musculus. Description: Percent change in locomotor activity in mice at 3 mg/kg i.p. in 3 h. The assay is classed as functional. The settings on record: route intraperitoneal. A digest of the protocol: as §1

Activity calls are given as the source filed them. The rule behind the calls is not given here.

Sequence of Norepinephrine transporter (Q9WTR4 whole entry): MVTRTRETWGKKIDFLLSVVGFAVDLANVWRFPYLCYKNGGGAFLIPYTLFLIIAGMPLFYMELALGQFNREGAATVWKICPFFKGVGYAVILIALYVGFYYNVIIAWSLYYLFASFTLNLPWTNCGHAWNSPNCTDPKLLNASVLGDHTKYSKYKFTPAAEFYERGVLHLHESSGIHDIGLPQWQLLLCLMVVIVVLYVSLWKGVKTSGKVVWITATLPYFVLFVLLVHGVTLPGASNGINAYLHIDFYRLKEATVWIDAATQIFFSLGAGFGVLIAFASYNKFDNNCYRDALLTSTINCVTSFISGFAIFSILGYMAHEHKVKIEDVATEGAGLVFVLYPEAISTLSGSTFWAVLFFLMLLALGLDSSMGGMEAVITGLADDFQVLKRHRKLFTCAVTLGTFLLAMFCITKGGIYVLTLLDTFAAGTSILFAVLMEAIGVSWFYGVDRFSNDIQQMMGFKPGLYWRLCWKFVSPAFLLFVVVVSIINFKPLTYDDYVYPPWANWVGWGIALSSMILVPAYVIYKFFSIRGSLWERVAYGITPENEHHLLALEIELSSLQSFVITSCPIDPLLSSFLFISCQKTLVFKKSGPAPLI
Sequence of Sodium-dependent dopamine transporter (P23977 whole entry): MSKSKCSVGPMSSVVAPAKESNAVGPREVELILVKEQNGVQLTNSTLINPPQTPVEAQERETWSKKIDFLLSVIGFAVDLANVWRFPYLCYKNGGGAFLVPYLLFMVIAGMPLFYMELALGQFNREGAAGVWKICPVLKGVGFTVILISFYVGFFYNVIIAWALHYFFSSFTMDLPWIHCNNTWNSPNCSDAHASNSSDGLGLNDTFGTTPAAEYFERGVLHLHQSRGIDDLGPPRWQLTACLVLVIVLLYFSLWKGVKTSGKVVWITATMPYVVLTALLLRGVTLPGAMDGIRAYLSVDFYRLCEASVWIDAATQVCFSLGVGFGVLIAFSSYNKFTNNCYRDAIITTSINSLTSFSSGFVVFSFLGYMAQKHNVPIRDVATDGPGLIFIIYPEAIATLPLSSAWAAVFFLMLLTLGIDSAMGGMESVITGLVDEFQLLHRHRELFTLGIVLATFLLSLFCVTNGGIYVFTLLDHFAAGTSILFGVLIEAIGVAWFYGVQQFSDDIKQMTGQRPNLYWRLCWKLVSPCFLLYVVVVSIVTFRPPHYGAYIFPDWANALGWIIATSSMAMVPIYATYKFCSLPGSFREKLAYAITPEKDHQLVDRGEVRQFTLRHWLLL
Sequence of Sodium-dependent serotonin transporter (P31652 whole entry): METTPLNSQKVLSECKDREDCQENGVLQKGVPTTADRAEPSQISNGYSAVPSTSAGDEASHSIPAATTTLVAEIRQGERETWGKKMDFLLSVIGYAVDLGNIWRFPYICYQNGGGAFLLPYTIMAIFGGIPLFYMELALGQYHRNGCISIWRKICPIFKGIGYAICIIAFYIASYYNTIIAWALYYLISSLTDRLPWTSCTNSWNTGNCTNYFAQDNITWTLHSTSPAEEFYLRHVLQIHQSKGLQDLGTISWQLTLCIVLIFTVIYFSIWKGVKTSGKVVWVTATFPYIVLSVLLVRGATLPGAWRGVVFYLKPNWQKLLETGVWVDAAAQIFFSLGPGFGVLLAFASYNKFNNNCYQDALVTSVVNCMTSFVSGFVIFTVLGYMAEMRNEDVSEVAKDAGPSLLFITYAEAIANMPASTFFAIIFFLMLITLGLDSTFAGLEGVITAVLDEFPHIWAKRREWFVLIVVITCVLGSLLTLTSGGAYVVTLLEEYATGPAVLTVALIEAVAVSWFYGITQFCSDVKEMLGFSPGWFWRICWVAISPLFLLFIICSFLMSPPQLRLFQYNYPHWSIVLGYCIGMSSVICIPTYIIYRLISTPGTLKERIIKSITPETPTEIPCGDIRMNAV

As for `COC(=O)[C@@H]1C2CC[C@@H](C[C@@H]1OC(=O)c1ccccc1)N2C` (single isomer, unassigned) [COCAINE], the Drug discrimination effect in [1] was determined as 21%; in assay [10], 32%; in assay [14], 59%; in assay [15], 97%; in assay [19], 82%. The Change is reported as 452% in assay [2]; 201% in assay [3]; 179% in assay [4]; -7% in assay [5]; -47% in assay [6]; -26% in assay [8]. In addition, the Change in assay [9] is reported as 5%; in assay [12], -53%; in assay [13] it was -24%; in assay [16], -26%; in [17] it was -1%; in [18], -53%. For the same compound, the ED50 in assay [7] came out at 18.8 mg/kg; in assay [11], 2.64 mg/kg.

In the case of `Cc1ccc(-c2cc(C3C(c4ccc(C)cc4)CC4CCC3N4C)on2)cc1` (configuration not stated), the Change in [20] is -48%; in [21], -37%; in [22], -43%; in assay [23] it was 60%; in assay [24] it was 1%; in [26] it was -19%. Moreover, the Change was 29% in [27]; -5% in assay [28]; -7% in assay [29]; 102% in assay [30]; -38% in assay [31]; -30% in assay [32]. The Change is recorded as -30% in assay [34]; -6% in assay [35]; -26% in assay [37]; 10% in assay [38]; 76% in [40]; 34% in assay [42]. Also, the results for the Change in assay [43] and in assay [45] were -17% and 73%, respectively. Besides, the Drug discrimination effect is listed as 67% in assay [25], 33% in assay [36], 0% in [14] and 0% in [15]. Also, the IC50 in assay [33] was 0.013 µM; in assay [41] it was more than 100 µM; in assay [44] it was more than 100 µM. In addition, the ED50 entry in assay [39] is “inactive”.

What is called ED50 is the dose that gives a 50% effect, or the effect in half of the subjects. By IC50 is commonly meant the point on the concentration scale where inhibition reaches its midpoint.
